# This sample holds only a part of the variants without activity.
# B1: tRNA (parent)
# chain: GUUCCGUUGGCGUAAUGGUAACGCGUCUCCCUCCUAAGGAGAAGACUGCGGGUUCGAGUCCCGUACGGAACG
# Variants of: B1
# Test: yeast fitness relative to wild type (ratio to wild type); higher = fitter; tRNA-Arg(CCU), competitive growth, 37 C, YPD
# Procedure, shortened: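 A pool of Saccharomyces cerevisiae strains, each with a tRNA-Arg(CCU) gene variant at the native genomic locus, was competed in YPD at 37°C for 24 hours across six parallel replicates. The variants had been chemically synthesised at a 3% per-site mutation rate over 69 sites, and gene amplicons before and after competition were read by 100-nucleotide paired-end sequencing. Darwinian fitness relative to wild type rested on changes in genotype frequencies. Genotypes required ≥ 100 starting reads, and estimates < 0.5 were set to 0.5.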
row,Variant,yeast fitness
1,U2G G17A C24U A36U A37U A70U,≤ 0.5
2,U2A G6A U7C A15C C29G C33U G68U,≤ 0.5
3,U2A U19A G44A,0.544
4,U2A U47G C49A C60U A65C,≤ 0.5
5,U2G G9C A20G A42C C46G C49U C62A A69C,≤ 0.5
6,U2C G23C G51C,≤ 0.5
7,U2C C27U C31U U32G C55A G63A,0.645
8,U2A G17C,0.603
9,U2C C5G C11G C29U A36U G50C U54G,0.628
10,U2A G9C U13A A15G C33A A37U G50C C61U A69U,≤ 0.5
11,U2C A40G,0.984
12,U2C G12A G18C C33U A69C,0.565
13,U2G G18A C27A C30U A65U,≤ 0.5
14,U2G C30U U59C,≤ 0.5
15,U2G G6A A20G,0.61
16,U2C C31G G56A U59A,≤ 0.5
17,U2A G23A,0.867
18,U2C U3C C34A G44C C46U G51A,≤ 0.5
19,U2C A14C A43C,≤ 0.5
20,U2A G12A C30A A43U A57G C60A G67A,≤ 0.5
21,U2G C46A G63C,0.56
22,U2G C31G A57U A65G,≤ 0.5
23,U2G C22A G25A,0.639
24,U2C C5A A40G,0.563

row,Variant,yeast fitness
1,U2G G25U C49U A65G,0.64
2,U2G C61G,0.556
3,U2A G9A A37C A42C G68A,≤ 0.5
4,U2G G9C A20G A42C C46G C49U A69C,0.576
5,U2C A21C G38A,0.594
6,U2A G6A C11G C49U U54C G58C,≤ 0.5
7,U2G C22U C66U,0.563
8,U2A G6C A14C,≤ 0.5
9,U2C C5G A14G,0.559
10,U2C U13A,0.805
11,U2A G9A A37C A42C C61G,≤ 0.5
12,U2G C5U A15U G17A U47G C49G C60G A70U,≤ 0.5
13,U2G C11G G38C G44A C62U U64C,≤ 0.5
14,U2G C4U C61A A65U A69C,≤ 0.5
15,U2C C5G C46U,0.872
16,U2G G25C C29U C33U A40G G52A U59C A65U,0.581
17,U2G C27U C46U,0.999
18,U2G A15C G17C C22G C24A C31A G67C,0.579
19,U2A U16C C30A A65U,≤ 0.5
20,U2C A43C,0.874
21,U2C C4A C34A A43G G52C C61A,≤ 0.5
22,U2A G9A U13A C24A A42G C55U A70C,≤ 0.5
23,U2C U8G C31G A42C C49U G56A C61G,≤ 0.5
24,U2G A21C C22U A70U,≤ 0.5

row,Variant,yeast fitness
1,U2C U3C U19A,0.629
2,U2G G10A A15U A21C G25C,≤ 0.5
3,U2G C60A C66G,0.989
4,U2C C49U G56C,≤ 0.5
5,U2G C11G A20U C24G,0.534
6,U2G C22U U32C G50C,0.658
7,U2G A42C U47A G63C A69C,0.558
8,U2A U8A C11G C30G G48A,≤ 0.5
9,U2A U8A C24U,≤ 0.5
10,U2C G23C C31G C33U A42G G52C G58C,≤ 0.5
11,U2A C31G C61G,≤ 0.5
12,U2G C11G A20U C24G G51A C60G G68C,≤ 0.5
13,U2G C33U C34G A69U,≤ 0.5
14,U2A G44C C55A,≤ 0.5
15,U2C C33U,0.862
16,U2G G10C A70C,≤ 0.5
17,U2G C27U A45C,0.657
18,U2C G56A A65G,1.27
19,U2C G17A A69C,0.576
20,U2C C31G G58A G67U,≤ 0.5
21,U2A C33G A36U G44A U59C,0.554
22,U2G C60U C61A G67C,≤ 0.5
23,U2G C31G A37G,0.605
24,U2G A14U A21C A36C C49A A65G C66G,≤ 0.5

row,Variant,yeast fitness
1,U2C C30U C31U,0.698
2,U2C G51U G58C,0.548
3,U2A G6C G38A,0.592
4,U2G C11G C66U,≤ 0.5
5,U2G C24A C46A A69U,0.774
6,U2C G48C,1.11
7,U2A U8A G12A C30U,≤ 0.5
8,U2G C55U C62G C66A,0.577
9,U2A U13G A40C G41C A57G G63C A65U,≤ 0.5
10,U2G G12A C34A A37G,≤ 0.5
11,U2G C5U U32C C55U,0.581
12,U2C U16G C30G G63C,≤ 0.5
13,U2G C27G C33U,0.644
14,U2A U3A C24G G52C,≤ 0.5
15,U2C A21G C33G,≤ 0.5
16,U2C C4U C30A,0.716
17,U2C G6C A21C C66U,≤ 0.5
18,U2C U53C C61G,≤ 0.5
19,U2C C29G G39C C55A,≤ 0.5
20,U2C A45U C62U G63C,≤ 0.5
21,U2C U35G G52A,≤ 0.5
22,U2C C31A G50C A70G,≤ 0.5
23,U2G C24G C30G C31U U35A A36U G44A G63C,0.552
24,U2A C34A U47G C49G C60G,≤ 0.5

row,Variant,yeast fitness
1,U2G C29U,0.851
2,U2C A14G U28A,0.534
3,U2C G48A G52A,0.623
4,U2C C61U,0.931
5,U2C G23C U28C A43U C60A,≤ 0.5
6,U2G C5A C55U C61A,≤ 0.5
7,U2G G10C G56C A69U,≤ 0.5
8,U2G G39C,0.715
9,U2C U47A C49A,≤ 0.5
10,U2C C46U U64A,0.688
11,U2A G50A,0.858
12,U2A G44A C66U,0.588
13,U2G G17A G23A G38C A40G,0.694
14,U2G G10A,0.697
15,U2C C66U A69U,0.603
16,U2C U8C A20U U28A G67U,≤ 0.5
17,U2A U59A,0.917
18,U2G C30U U32C C55G,≤ 0.5
19,U2G C11A C24A U26A G44C G68A,≤ 0.5
20,U2A C62U,0.899
21,U2C U7G A15G A45U G50A A57C,≤ 0.5
22,U2G C4A C22U U28G A42U C61U,≤ 0.5
23,U2A U8C U13C A42C,≤ 0.5
24,U2C C22G,0.878

row,Variant,yeast fitness
1,U2C C22U,0.842
2,U2C G67C,0.741
3,U2C C5G C24U G38C G39A,≤ 0.5
4,U2G C30G C61U G68A,0.531
5,U2G C11G U19C A20G C24U C31G,≤ 0.5
6,U2G C5U,0.877
7,U2C U7A A65U,0.725
8,U2C U16C C46G C62G,≤ 0.5
9,U2A U13C G38A,≤ 0.5
10,U2G G12A A14G,0.561
11,U2A C60U C62A,≤ 0.5
12,U2C C5U C11G C34U A36G C55G A57U G67A,≤ 0.5
13,U2C G17C G23C G25C U35A A42U C66U,≤ 0.5
14,U2A U16G,1.03
15,U2C A40C G50A C66U,≤ 0.5
16,U2C A70C,0.972
17,U2G A14C A65C,≤ 0.5
18,U2C C30G C61U G68A,≤ 0.5
19,U2C C4U A21C U28C C31A U32C,≤ 0.5
20,U2C C49A,0.685
21,U2C U8A G17C G38A C61A,≤ 0.5
22,U2C A65G,0.867
23,U2C U26G A70U,0.703
24,U2A C34G C49A G50A,0.517

row,Variant,yeast fitness
1,U2A U13G C62G,≤ 0.5
2,U2A U16G C49G,0.705
3,U2C C30G C49A,≤ 0.5
4,U2A C31A A57G,0.555
5,U2A U13C A20G A21C C34U A36G,≤ 0.5
6,U2A G12U G23A A36U G58C C60U,≤ 0.5
7,U2G C24G C29G C31G U64C,≤ 0.5
8,U2G A21C C22U C60G,≤ 0.5
9,U2A U3G C11A U16C C22G A57C,≤ 0.5
10,U2G C11A C24A U26A G44C,≤ 0.5
11,U2C U19C A37G C49A C66G,≤ 0.5
12,U2C A21G,0.975
13,U2C A21C,0.775
14,U2A C34G U64C,≤ 0.5
15,U2C U13A U19C C55A A69C,≤ 0.5
16,U2C C11A A69U,≤ 0.5
17,U2A G50C G56A A57G,≤ 0.5
18,U2C G10C,0.724
19,U2A U32A A37U A43G,≤ 0.5
20,U2A U47G,0.583
21,U2G C27A G67U,≤ 0.5
22,U2C C27G C46U,0.705
23,U2A U16G C66U,0.806

# From the RNAGym collection of RNA variant scans (doi:10.1126/science.aae0568)
